Laboratory results as given in ChEMBL document CHEMBL1156261, “Evaluation of substituted N,N'-diarylsulfonamides as activators of the tumor cell specific M2 isoform of pyruvate kinase” (J Med Chem, 2010).
Activity calls are given as the source filed them.

Target: Pyruvate kinase PKLR (Homo sapiens) (UniProt P30613)
Experiment: Activation of PKR assessed as pyruvate formation by fluorescent pyruvate kinase-lactate dehydrogenase coupled assay relative to control
Design: concentration or dose not given beside the values
Details: not given

Pyruvate kinase PKLR (Homo sapiens), sequence (P30613 whole entry, looked up): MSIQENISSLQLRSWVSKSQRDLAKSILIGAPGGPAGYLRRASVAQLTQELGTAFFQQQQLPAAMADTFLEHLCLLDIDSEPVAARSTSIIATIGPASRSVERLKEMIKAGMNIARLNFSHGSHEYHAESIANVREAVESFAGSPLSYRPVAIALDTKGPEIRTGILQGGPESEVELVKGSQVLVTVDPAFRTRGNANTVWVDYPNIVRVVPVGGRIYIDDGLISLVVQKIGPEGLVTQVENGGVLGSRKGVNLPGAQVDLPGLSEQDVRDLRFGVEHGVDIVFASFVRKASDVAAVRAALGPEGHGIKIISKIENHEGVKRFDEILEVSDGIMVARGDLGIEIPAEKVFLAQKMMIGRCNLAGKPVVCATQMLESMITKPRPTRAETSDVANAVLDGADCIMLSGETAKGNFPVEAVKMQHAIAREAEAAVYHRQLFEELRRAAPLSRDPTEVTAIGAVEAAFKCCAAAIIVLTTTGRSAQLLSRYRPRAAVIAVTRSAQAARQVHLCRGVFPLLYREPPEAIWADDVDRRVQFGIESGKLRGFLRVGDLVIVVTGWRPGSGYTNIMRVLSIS

For `O=S(=O)(NC1CCN(S(=O)(=O)c2ccc3c(c2)OCCO3)CC1)c1c(F)cccc1F`, which Activity is on record?
The Activity was under 30%.

Which Activity does the source give for `O=C(c1ccc2c(c1)OCCO2)N1CCN(S(=O)(=O)c2c(F)cccc2F)CC1` here?
Its Activity is under 30%.

Which Activity does the source give for `O=S(=O)(NCCNS(=O)(=O)c1c(F)cccc1F)c1ccc2c(c1)OCCO2` here?
Its Activity is under 30%.

How did the Activity turn out when `C[C@H]1CN(S(=O)(=O)c2ccc3c(c2)OCCO3)CCN1S(=O)(=O)c1c(F)cccc1F` was run?
Its Activity is under 30%.

How did the Activity turn out when `O=S(=O)(NC1CCN(S(=O)(=O)c2ccc3c(c2)OCCO3)C1)c1c(F)cccc1F` (stereo not given) was run?
The Activity was under 30%.

How did the Activity turn out when `O=S(=O)(NC1CCN(S(=O)(=O)c2c(F)cccc2F)C1)c1ccc2c(c1)OCCO2` (stereo not given) was run?
Its Activity is under 30%.

How did the Activity turn out when `O=S(=O)(c1ccc2c(c1)OCO2)N1CCN(S(=O)(=O)c2c(F)cccc2F)CC1` was run?
The Activity was under 30%.

Target: Pyruvate kinase PKLR (Homo sapiens) (UniProt P30613)
Experiment: Activation of PKR assessed as ATP product formation by luminescent pyruvate kinase-luciferase coupled assay relative to control
Design: concentration or dose not given beside the values
Details: not given
How it was run: (§1)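 Luciferase-coupled ATP production assay run as for PKM2: imidazole pH 7.2 buffer with KCl, MgCl2, Tween 20 and BSA, 0.1 mM ADP, 0.5 mM PEP, 1 h at r.t., Kinase-Glo luminescence. Enzyme final concentrations were PKM1 1 nM, PKL 0.1 nM, PKR 0.1 nM. % activation normalized to DMSO (neutral) and no-enzyme controls.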

`O=S(=O)(NC1CCN(S(=O)(=O)c2ccc3c(c2)OCCO3)CC1)c1c(F)cccc1F` was tested. Which Activity did it give?
Its Activity is under 30%.

How did the Activity turn out when `O=C(c1ccc2c(c1)OCCO2)N1CCN(S(=O)(=O)c2c(F)cccc2F)CC1` was run?
Its Activity is under 30%.

With `O=S(=O)(NCCNS(=O)(=O)c1c(F)cccc1F)c1ccc2c(c1)OCCO2` as the compound, how does the Activity read?
The Activity was under 30%.

With `C[C@H]1CN(S(=O)(=O)c2ccc3c(c2)OCCO3)CCN1S(=O)(=O)c1c(F)cccc1F` as the compound, how does the Activity read?
Its Activity is under 30%.

`O=S(=O)(NC1CCN(S(=O)(=O)c2ccc3c(c2)OCCO3)C1)c1c(F)cccc1F` (stereo not given) was tested. Which Activity did it give?
The Activity was under 30%.

For `O=S(=O)(NC1CCN(S(=O)(=O)c2c(F)cccc2F)C1)c1ccc2c(c1)OCCO2` (stereo not given), which Activity is on record?
The Activity was under 30%.

How did the Activity turn out when `O=S(=O)(c1ccc2c(c1)OCO2)N1CCN(S(=O)(=O)c2c(F)cccc2F)CC1` was run?
The Activity was under 30%.

Target: Pyruvate kinase PKLR (Homo sapiens) (UniProt P30613)
Experiment: Activation of PKL assessed as pyruvate formation by fluorescent pyruvate kinase-lactate dehydrogenase coupled assay relative to control
Design: concentration or dose not given beside the values
Details: not given

Which Activity does the source give for `O=S(=O)(NC1CCN(S(=O)(=O)c2ccc3c(c2)OCCO3)CC1)c1c(F)cccc1F` here?
Its Activity is under 30%.

With `O=C(c1ccc2c(c1)OCCO2)N1CCN(S(=O)(=O)c2c(F)cccc2F)CC1` as the compound, how does the Activity read?
Its Activity is under 30%.

With `O=S(=O)(NCCNS(=O)(=O)c1c(F)cccc1F)c1ccc2c(c1)OCCO2` as the compound, how does the Activity read?
The Activity was under 30%.

`C[C@H]1CN(S(=O)(=O)c2ccc3c(c2)OCCO3)CCN1S(=O)(=O)c1c(F)cccc1F` was tested. Which Activity did it give?
The Activity was under 30%.

How did the Activity turn out when `O=S(=O)(NC1CCN(S(=O)(=O)c2ccc3c(c2)OCCO3)C1)c1c(F)cccc1F` (stereo not given) was run?
Its Activity is under 30%.

How did the Activity turn out when `O=S(=O)(NC1CCN(S(=O)(=O)c2c(F)cccc2F)C1)c1ccc2c(c1)OCCO2` (stereo not given) was run?
The Activity was under 30%.

For `O=S(=O)(c1ccc2c(c1)OCO2)N1CCN(S(=O)(=O)c2c(F)cccc2F)CC1`, which Activity is on record?
Its Activity is under 30%.

Target: Pyruvate kinase PKLR (Homo sapiens) (UniProt P30613)
Experiment: Activation of PKL assessed as ATP product formation by luminescent pyruvate kinase-luciferase coupled assay relative to control
Design: concentration or dose not given beside the values
Details: not given
How it was run: as §1

How did the Activity turn out when `O=S(=O)(NC1CCN(S(=O)(=O)c2ccc3c(c2)OCCO3)CC1)c1c(F)cccc1F` was run?
Its Activity is under 30%.

`O=C(c1ccc2c(c1)OCCO2)N1CCN(S(=O)(=O)c2c(F)cccc2F)CC1` was tested. Which Activity did it give?
Its Activity is under 30%.

With `O=S(=O)(NCCNS(=O)(=O)c1c(F)cccc1F)c1ccc2c(c1)OCCO2` as the compound, how does the Activity read?
The Activity was under 30%.

How did the Activity turn out when `C[C@H]1CN(S(=O)(=O)c2ccc3c(c2)OCCO3)CCN1S(=O)(=O)c1c(F)cccc1F` was run?
The Activity was under 30%.

With `O=S(=O)(NC1CCN(S(=O)(=O)c2ccc3c(c2)OCCO3)C1)c1c(F)cccc1F` (stereo not given) as the compound, how does the Activity read?
The Activity was under 30%.

How did the Activity turn out when `O=S(=O)(NC1CCN(S(=O)(=O)c2c(F)cccc2F)C1)c1ccc2c(c1)OCCO2` (stereo not given) was run?
Its Activity is under 30%.

`O=S(=O)(c1ccc2c(c1)OCO2)N1CCN(S(=O)(=O)c2c(F)cccc2F)CC1` was tested. Which Activity did it give?
The Activity was under 30%.

Target: T1, Pyruvate kinase PKM (Homo sapiens, UniProt P14618)
Experiment: Activation of PKM2 assessed as ATP product formation by luminescent pyruvate kinase-luciferase coupled assay
Details: not given
How it was run: (§2)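 Recombinant human PKM2 (0.1 nM final) in 50 mM imidazole pH 7.2, 50 mM KCl, 7 mM MgCl2, 0.01% Tween 20, 0.05% BSA; 0.1 mM ADP, 0.5 mM PEP; 1 h at r.t., then Kinase-Glo luciferase read of ATP formed. Activation % = (c−n)/(n−i)×100 against DMSO and no-enzyme controls; 100% ≈ 2-fold over basal signal. Max response taken at 57 μM; three separate experiments.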
Target sequence in this assay (P14618 whole entry): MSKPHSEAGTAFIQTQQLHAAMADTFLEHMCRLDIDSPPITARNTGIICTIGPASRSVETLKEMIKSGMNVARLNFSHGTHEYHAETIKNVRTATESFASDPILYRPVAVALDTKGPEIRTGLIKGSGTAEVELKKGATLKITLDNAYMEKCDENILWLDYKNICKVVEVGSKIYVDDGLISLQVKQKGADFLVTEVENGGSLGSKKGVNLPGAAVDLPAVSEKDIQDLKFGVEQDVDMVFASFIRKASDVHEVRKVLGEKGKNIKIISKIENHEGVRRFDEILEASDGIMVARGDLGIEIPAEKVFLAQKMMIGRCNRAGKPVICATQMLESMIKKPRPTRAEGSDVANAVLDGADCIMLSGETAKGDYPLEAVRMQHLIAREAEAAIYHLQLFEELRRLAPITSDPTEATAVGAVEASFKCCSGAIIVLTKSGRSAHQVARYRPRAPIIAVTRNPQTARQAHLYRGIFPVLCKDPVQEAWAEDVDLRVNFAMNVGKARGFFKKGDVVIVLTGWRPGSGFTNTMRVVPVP

For `O=C(c1ccc2c(c1)OCCO2)N1CCN(S(=O)(=O)c2c(F)cccc2F)CC1`, which AC50 is on record?
Its AC50 is “Not Active”.

Same assay, conditions: read-out: AC50

For `O=S(=O)(NC1CCN(S(=O)(=O)c2ccc3c(c2)OCCO3)CC1)c1c(F)cccc1F`, which AC50 is on record?
Its AC50 is 3.69 µM.

How did the AC50 turn out when `O=S(=O)(NCCNS(=O)(=O)c1c(F)cccc1F)c1ccc2c(c1)OCCO2` was run?
Its AC50 is over 15 µM.

How did the AC50 turn out when `C[C@H]1CN(S(=O)(=O)c2ccc3c(c2)OCCO3)CCN1S(=O)(=O)c1c(F)cccc1F` was run?
The AC50 was 9.18 µM.

With `O=S(=O)(NC1CCN(S(=O)(=O)c2ccc3c(c2)OCCO3)C1)c1c(F)cccc1F` (stereo not given) as the compound, how does the AC50 read?
The AC50 was over 15 µM.

Which AC50 does the source give for `O=S(=O)(NC1CCN(S(=O)(=O)c2c(F)cccc2F)C1)c1ccc2c(c1)OCCO2` (stereo not given) here?
The AC50 was over 10 µM.

Target: T1, Pyruvate kinase PKM
Experiment: Activation of PKM2 assessed as ATP product formation at 57 uM by luminescent pyruvate kinase-luciferase coupled assay relative to fructose-1,6-bis-phosphate
Details: not given
How it was run: as §2
Target sequence in this assay (P14618 2-531 limits assumed): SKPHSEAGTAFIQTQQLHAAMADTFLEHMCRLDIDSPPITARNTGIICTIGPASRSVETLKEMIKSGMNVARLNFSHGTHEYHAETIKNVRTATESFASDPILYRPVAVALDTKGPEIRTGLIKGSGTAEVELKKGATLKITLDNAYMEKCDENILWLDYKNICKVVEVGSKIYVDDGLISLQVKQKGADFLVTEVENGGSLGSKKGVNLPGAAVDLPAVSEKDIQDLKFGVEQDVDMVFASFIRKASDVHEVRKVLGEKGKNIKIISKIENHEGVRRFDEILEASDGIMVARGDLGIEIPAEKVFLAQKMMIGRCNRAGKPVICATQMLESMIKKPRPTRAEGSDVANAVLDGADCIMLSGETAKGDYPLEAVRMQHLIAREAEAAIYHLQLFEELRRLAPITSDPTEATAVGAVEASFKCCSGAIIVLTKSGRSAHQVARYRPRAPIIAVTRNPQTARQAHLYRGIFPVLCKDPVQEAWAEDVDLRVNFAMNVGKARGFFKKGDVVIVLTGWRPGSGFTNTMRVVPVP

Which Activity does the source give for `O=S(=O)(NC1CCN(S(=O)(=O)c2ccc3c(c2)OCCO3)CC1)c1c(F)cccc1F` here?
The Activity was 101%.

How did the Activity turn out when `O=C(c1ccc2c(c1)OCCO2)N1CCN(S(=O)(=O)c2c(F)cccc2F)CC1` was run?
The Activity was “inactive”.

For `O=S(=O)(NCCNS(=O)(=O)c1c(F)cccc1F)c1ccc2c(c1)OCCO2`, which Activity is on record?
The Activity was 60.3%.

Which Activity does the source give for `C[C@H]1CN(S(=O)(=O)c2ccc3c(c2)OCCO3)CCN1S(=O)(=O)c1c(F)cccc1F` here?
Its Activity is 108%.

For `O=S(=O)(NC1CCN(S(=O)(=O)c2ccc3c(c2)OCCO3)C1)c1c(F)cccc1F` (stereo not given), which Activity is on record?
Its Activity is 82.4%.

Which Activity does the source give for `O=S(=O)(NC1CCN(S(=O)(=O)c2c(F)cccc2F)C1)c1ccc2c(c1)OCCO2` (stereo not given) here?
The Activity was 83.7%.

For `O=S(=O)(c1ccc2c(c1)OCO2)N1CCN(S(=O)(=O)c2c(F)cccc2F)CC1`, which Activity is on record?
Its Activity is 61%.

Target: T1, Pyruvate kinase PKM
Experiment: Activation of PKM1 assessed as pyruvate formation by fluorescent pyruvate kinase-lactate dehydrogenase coupled assay
Details: not given
Target sequence in this assay (P14618 2-531 limits assumed): as above

For `O=S(=O)(NC1CCN(S(=O)(=O)c2ccc3c(c2)OCCO3)CC1)c1c(F)cccc1F`, which Activity is on record?
Its Activity is “inactive”.

How did the Activity turn out when `O=C(c1ccc2c(c1)OCCO2)N1CCN(S(=O)(=O)c2c(F)cccc2F)CC1` was run?
The Activity was “inactive”.

How did the Activity turn out when `O=S(=O)(NCCNS(=O)(=O)c1c(F)cccc1F)c1ccc2c(c1)OCCO2` was run?
Its Activity is “inactive”.

`C[C@H]1CN(S(=O)(=O)c2ccc3c(c2)OCCO3)CCN1S(=O)(=O)c1c(F)cccc1F` was tested. Which Activity did it give?
The Activity was “inactive”.

`O=S(=O)(NC1CCN(S(=O)(=O)c2ccc3c(c2)OCCO3)C1)c1c(F)cccc1F` (stereo not given) was tested. Which Activity did it give?
Its Activity is “inactive”.

`O=S(=O)(NC1CCN(S(=O)(=O)c2c(F)cccc2F)C1)c1ccc2c(c1)OCCO2` (stereo not given) was tested. Which Activity did it give?
The Activity was “inactive”.

For `O=S(=O)(c1ccc2c(c1)OCO2)N1CCN(S(=O)(=O)c2c(F)cccc2F)CC1`, which Activity is on record?
Its Activity is “inactive”.

Target: T1, Pyruvate kinase PKM
Experiment: Activation of PKM1 assessed as ATP product formation by luminescent pyruvate kinase-luciferase coupled assay
Details: not given
How it was run: as §1
Target sequence in this assay (P14618 2-531 limits assumed): as above

Which Activity does the source give for `O=S(=O)(NC1CCN(S(=O)(=O)c2ccc3c(c2)OCCO3)CC1)c1c(F)cccc1F` here?
Its Activity is “inactive”.

`O=C(c1ccc2c(c1)OCCO2)N1CCN(S(=O)(=O)c2c(F)cccc2F)CC1` was tested. Which Activity did it give?
Its Activity is “inactive”.

With `O=S(=O)(NCCNS(=O)(=O)c1c(F)cccc1F)c1ccc2c(c1)OCCO2` as the compound, how does the Activity read?
Its Activity is “inactive”.

Which Activity does the source give for `C[C@H]1CN(S(=O)(=O)c2ccc3c(c2)OCCO3)CCN1S(=O)(=O)c1c(F)cccc1F` here?
Its Activity is “inactive”.

Which Activity does the source give for `O=S(=O)(NC1CCN(S(=O)(=O)c2ccc3c(c2)OCCO3)C1)c1c(F)cccc1F` (stereo not given) here?
The Activity was “inactive”.

`O=S(=O)(NC1CCN(S(=O)(=O)c2c(F)cccc2F)C1)c1ccc2c(c1)OCCO2` (stereo not given) was tested. Which Activity did it give?
Its Activity is “inactive”.

Which Activity does the source give for `O=S(=O)(c1ccc2c(c1)OCO2)N1CCN(S(=O)(=O)c2c(F)cccc2F)CC1` here?
Its Activity is “inactive”.
